# Values joined by “and” are separate entries in the source; they are usually repeats but may differ in a detail not shown here. Identical values can stand only once. “Also recorded” adds a separate entry of the source.
# Columns and labels:
# [1] = Chemical stability of the inhibitors; format: physicochemical; conditions: compound not in complex with HPPK
# HPPK [2] = biological target: HPPK (Escherichia coli, UniProt P26281); test: Fluorometric titration of HPPK with inhibitor; format: binding, E. coli; conditions: ratio of Kd values, 19 versus 17
# Procedure, shortened: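 Fluorescence titration of HPPK (initial 10 μM) with inhibitor dissolved in DMSO, added as aliquots from a 500 μM stock. Excitation/emission 420/450 nm or 450/480 nm depending on compound; slits 1 and 4 nm. Kd from nonlinear least-squares fit of fluorescence change to a quadratic single-site binding equation using total enzyme and total inhibitor concentrations.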
# E. coli HPPK = E. coli HPPK (Escherichia coli, UniProt P26281); test: HPPK enzyme inhibition assay with [α-32P]-ATP; format: biochemical; conditions: ratio of IC50 values, 19 versus 17
# HPPK [3] = conditions: cited from earlier work
# HPPK (Escherichia coli, UniProt P26281), sequence (P26281 whole entry): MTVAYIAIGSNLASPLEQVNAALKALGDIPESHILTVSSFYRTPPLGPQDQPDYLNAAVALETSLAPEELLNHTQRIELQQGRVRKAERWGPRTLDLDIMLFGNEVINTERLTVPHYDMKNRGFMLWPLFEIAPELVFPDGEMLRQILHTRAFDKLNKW
# E. coli HPPK, sequence (P26281 whole entry): as above
compound,measurement,setting,value
"Nc1nc2ncc(CNCCN3CCC(SC[C@H]4O[C@@H](n5cnc6c(N)ncnc65)[C@H](O)[C@@H]4O)CC3)nc2c(=O)[nH]1 [Compound 17, 2-amino-6-[(2-{4-[5-(6-amino-purin-9-yl)-3,4-dihydroxy-tetrahydro-furan-2-ylmethylsulfanyl]-piperidin-1-yl}-ethylamino)-methyl]-3H-pteridin-4-one]",chemical stability,[1],stable
"CC1(C)Nc2nc(N)[nH]c(=O)c2N=C1CNCCN1CCC(SCC2OC(n3cnc4c(N)ncnc43)C(O)C2O)CC1 (centres unmarked) [Compound 18, 2-amino-6-[(2-{4-[5-(6-amino-purin-9-yl)-3,4-dihydroxy-tetrahydro-furan-2-ylmethylsulfanyl]-piperidin-1-yl}-ethylamino)-methyl]-7,7-dimethyl-7,8-dihydro-3H pteridin-4-one]",chemical stability,[1],not stable; also recorded: tends to degrade
"CC1(C)Nc2nc(N)[nH]c(=O)c2N=C1C(=O)NCCN1CCC(SC[C@H]2O[C@@H](n3cnc4c(N)ncnc43)[C@H](O)[C@@H]2O)CC1 [Compound 19, 2-amino-7,7-dimethyl-4-oxo-3,4,7,8-tetrahydro-pteridine-6-carboxylic acid (2-{4-[5-(6-amino-purin-9-yl)-3,4-dihydroxy-tetrahydro-furan-2-ylmethylsulfanyl]-piperidin-1-yl}-ethyl)-amide]",increased binding affinity over 17,HPPK [2],60 fold and ~ 60 fold
same,increased inhibition ability over 17,E. coli HPPK,30 fold
same,chemical stability,[1],stable
"Nc1nc2c(c(=O)[nH]1)N=C(CO)CN2 [HP, 6-hydroxymethyl-7,8-dihydropterin]",Kd for the binding of HP to ligand-free HPPK,HPPK [3],mM range
same,Kd for the binding of HP to the HPPK MgATP complex,HPPK [3],sub-μM range
Nc1ncnc2c1ncn2[C@@H]1O[C@H](COP(=O)(O)OP(=O)(O)OP(=O)(O)O)[C@@H](O)[C@H]1O [MgATP],Kd,HPPK [3]; read-out: Kd for the binding of MgATP to HPPK,2.6 to 4.5 µM
